ChEMBL document CHEMBL4351018, “Novel phenanthridin-6(5H)-one derivatives as potent and selective BET bromodomain inhibitors: Rational design, synthesis and biological evaluation” (Eur J Med Chem, 2019)

Legend:
A549 [1] = experiment: Induction of cell cycle arrest in human A549 cells assessed as increase in accumulation at M phase incubated for 48 hrs by BrdU/PI staining based flow cytometric analysis; type: functional
Method in brief: (§1)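 Subconfluent A549 cells exposed 48 h to 0.3–5.0 μM with DMSO vehicle control. Pulse-labelled with 10 μM BrdU for 30 min at 37 °C before harvest. Fixed in 70% ethanol, denatured in 2 M HCl, neutralised, then stained with fluorescein anti-BrdU antibody and propidium iodide. Analysed by flow cytometry with 488 nm excitation.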

HepG2 = experiment: Antiproliferative activity against human HepG2 cells incubated for 48 hrs by MTT assay; type: functional, cell-based; conditions: HepG2, 48 h
Method in brief: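 Cells kept in DMEM or RPMI 1640 with 10% FBS at 37 °C, 5% CO2. MTT added for 4 h at 37 °C, formazan dissolved in DMSO, OD read at 570 nm. Survival % taken relative to blank and control wells. Triplicate runs; IC50 from curve fit.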

[2] = Apparent clearance in Sprague-Dawley rat at 10 mg/kg, po measured for 0.083 to 24 hrs by LC-MS/MS analysis; type: ADME, organism-based; conditions: in vivo, read-out: CL(app) (converted)
[3] = molecular target: T1, Bromodomain-containing protein 9 (Homo sapiens) (UniProt Q9H8M2); experiment: Binding affinity to BRD9 (unknown origin) at 20 uM by Alpha screen assay relative to control
T1 sequence (whole entry): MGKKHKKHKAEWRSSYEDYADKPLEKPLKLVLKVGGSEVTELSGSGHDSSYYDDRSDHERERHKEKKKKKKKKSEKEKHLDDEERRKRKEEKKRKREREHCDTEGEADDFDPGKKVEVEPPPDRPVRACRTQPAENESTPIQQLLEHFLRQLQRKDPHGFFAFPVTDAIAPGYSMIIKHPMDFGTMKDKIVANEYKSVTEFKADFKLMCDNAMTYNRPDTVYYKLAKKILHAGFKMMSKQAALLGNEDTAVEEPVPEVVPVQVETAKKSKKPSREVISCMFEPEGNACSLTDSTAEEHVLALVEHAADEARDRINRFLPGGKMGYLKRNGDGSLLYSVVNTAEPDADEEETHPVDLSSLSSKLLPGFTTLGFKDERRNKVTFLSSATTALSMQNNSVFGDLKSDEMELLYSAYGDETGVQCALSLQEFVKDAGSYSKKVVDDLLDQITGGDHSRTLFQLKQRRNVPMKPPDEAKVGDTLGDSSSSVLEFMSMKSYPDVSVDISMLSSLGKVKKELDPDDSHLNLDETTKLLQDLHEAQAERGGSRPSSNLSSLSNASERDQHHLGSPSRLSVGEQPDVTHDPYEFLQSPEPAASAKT

A549 [4] = experiment: Induction of apoptosis in human A549 cells assessed as early apoptotic cells at 5.0 uM incubated for 48 hrs by annexin V-FITC/PI double staining based flow cytometric analysis (reference value: 1.76%); type: functional
A549 [5] = experiment: Induction of apoptosis in human A549 cells assessed as early apoptotic cells at 3.0 uM incubated for 48 hrs by annexin V-FITC/PI double staining based flow cytometric analysis (reference value: 1.76%); type: functional
A549 [6] = experiment: Induction of cell cycle arrest in human A549 cells assessed as increase in accumulation at G1 phase incubated for 48 hrs by BrdU/PI staining based flow cytometric analysis; type: functional; method in brief: as §1
[7] = molecular target: Bromodomain-containing protein 2 (Homo sapiens) (UniProt P25440); experiment: Binding affinity to BRD2 bromodomain 1 (unknown origin) at 20 uM by Alpha screen assay relative to control
Chain of Bromodomain-containing protein 2 (Homo sapiens) (P25440 whole entry, looked up): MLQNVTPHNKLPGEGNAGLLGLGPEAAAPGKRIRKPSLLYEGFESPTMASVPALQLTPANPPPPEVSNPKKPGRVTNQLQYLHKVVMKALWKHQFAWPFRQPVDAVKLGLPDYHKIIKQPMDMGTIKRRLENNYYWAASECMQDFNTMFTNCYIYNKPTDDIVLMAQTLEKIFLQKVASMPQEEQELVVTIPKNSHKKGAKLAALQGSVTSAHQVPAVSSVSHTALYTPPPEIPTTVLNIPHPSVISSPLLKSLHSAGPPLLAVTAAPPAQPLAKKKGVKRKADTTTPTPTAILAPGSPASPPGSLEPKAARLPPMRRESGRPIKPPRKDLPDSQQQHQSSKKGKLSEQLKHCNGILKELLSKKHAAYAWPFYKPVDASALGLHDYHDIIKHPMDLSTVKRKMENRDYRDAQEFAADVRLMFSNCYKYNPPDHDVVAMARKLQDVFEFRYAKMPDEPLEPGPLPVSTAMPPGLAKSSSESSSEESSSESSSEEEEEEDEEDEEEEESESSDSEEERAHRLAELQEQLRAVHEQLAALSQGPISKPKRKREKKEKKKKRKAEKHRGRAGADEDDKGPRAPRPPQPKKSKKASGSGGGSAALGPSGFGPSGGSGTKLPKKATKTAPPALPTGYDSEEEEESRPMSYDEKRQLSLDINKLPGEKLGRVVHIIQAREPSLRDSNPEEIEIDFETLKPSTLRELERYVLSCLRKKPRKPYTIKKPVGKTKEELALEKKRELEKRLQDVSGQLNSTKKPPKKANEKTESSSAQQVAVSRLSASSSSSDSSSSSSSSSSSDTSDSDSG

COc1ccc(Cl)cc1S(=O)(=O)Nc1ccc2[nH]c(=O)c3ccccc3c2c1
Activity (A549 [1]): Dose-dependent effect
IC50 (HepG2): 4.83 µM
CL/F [2]: 303 mL/min/kg
Activity [3]: > 30%
Activity (A549 [4]): 72%
Activity (A549 [5]): 68.3%
Activity (A549 [6]): Dose-dependent effect
Activity [7]: > 70%
